Experimental data taken from ChEMBL document CHEMBL1132240, “Design and synthesis of modified quinolones as antitumoral acridones” (J Med Chem, 1999).

test system: P388; assay: Cytotoxic activity against Murine Lymphocytic Leukemia P388 Concentration of agent required to reduce cell viability by 50%; format: functional, cell-based; conditions: Mus musculus
Procedure, shortened: (§1)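 Modified MTT assay. Cells seeded per well with graded drug: CHO 2.5 × 10^3, B16 5 × 10^3, P388 and LLC 10^4, HL-60 and LoVo 5 × 10^4. After 68 h, MTT (2.5 mg/mL) added for 4 h at 37 °C. Formazan dissolved in DMSO and A550 read. Inhibition taken as fractional A550 decrease vs control. IC50/IC90 from Chou's median-effect equation.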

SMILES	IC50 [µM]
CCn1c2cc(N3CCCC3)c(N)cc2c(=O)c2c(O)cc(O)cc21	> 100
CCn1c2cc(N3CCSCC3)c(N)cc2c(=O)c2c(O)cc(O)cc21	> 100
CN1CCN(c2cc3nc4cc(O)cc(O)c4c(O)c3cc2N)CC1	57
CCN(CC)CCn1c2cc(OC)c(N)cc2c(=O)c2c(O)cc(O)cc21	2.8
CCN(CC)CCn1c2cc(N3CCN(C)CC3)c(N)cc2c(=O)c2c(O)cc(O)cc21	7.2
CCn1c2cc(Cl)ccc2c(=O)c2c(O)cc(O)cc21	> 100
CN1CCN(c2cc3c(cc2N)c(=O)c2c(O)cc(O)cc2n3C)CC1	7.2
CCN(CC)CCn1c2cc(NC)c(N)cc2c(=O)c2c(O)cc(O)cc21	3.9
CCN(CC)CCn1c2cc(N3CCCC3)c(N)cc2c(=O)c2c(O)cc(O)cc21	9.7
CCn1c2cc(N3CC(C)NC(C)C3)c(N)cc2c(=O)c2c(O)cc(O)cc21 (stereo not drawn)	6.2
CCN(CC)CCn1c2cc(N3CCSCC3)c(N)cc2c(=O)c2c(O)cc(O)cc21	8.8
CCN(CC)CCn1c2cc(O)c(N)cc2c(=O)c2c(O)cc(O)cc21	26
CCN(CC)c1cc2c(cc1N)c(=O)c1c(O)cc(O)cc1n2CC	24

test system: HL-60; assay: Cytotoxic activity against Human promyelocytic Leukemia HL-60 Concentration of agent required to reduce cell viability by 90%; format: functional; conditions: not given; procedure, shortened: as §1

SMILES	IC90 [µM]
CN1CCN(c2cc3nc4cc(O)cc(O)c4c(O)c3cc2N)CC1	> 100
CCN(CC)CCn1c2cc(OC)c(N)cc2c(=O)c2c(O)cc(O)cc21	27
CCN(CC)CCn1c2cc(N3CCN(C)CC3)c(N)cc2c(=O)c2c(O)cc(O)cc21	19
CCn1c2cc(Cl)ccc2c(=O)c2c(O)cc(O)cc21	> 100
CN1CCN(c2cc3c(cc2N)c(=O)c2c(O)cc(O)cc2n3C)CC1	39
CCN(CC)CCn1c2cc(NC)c(N)cc2c(=O)c2c(O)cc(O)cc21	27
CCN(CC)CCn1c2cc(N3CCCC3)c(N)cc2c(=O)c2c(O)cc(O)cc21	> 100
CCn1c2cc(N3CC(C)NC(C)C3)c(N)cc2c(=O)c2c(O)cc(O)cc21 (stereo not drawn)	32
CCN(CC)CCn1c2cc(O)c(N)cc2c(=O)c2c(O)cc(O)cc21	> 100
CCN(CC)c1cc2c(cc1N)c(=O)c1c(O)cc(O)cc1n2CC	58

test system: Lewis lung carcinoma cell line; assay: Cytotoxic activity against solid tumor LLC(Lewis lung carcinoma), concentration of agent required to reduce cell viability by 50%; format: functional, cell-based; conditions: Mus musculus; procedure, shortened: as §1

SMILES	IC50 [µM]
CCN(CC)CCn1c2cc(OC)c(N)cc2c(=O)c2c(O)cc(O)cc21	10
CCN(CC)CCn1c2cc(N3CCN(C)CC3)c(N)cc2c(=O)c2c(O)cc(O)cc21	24
CCN(CC)CCn1c2cc(NC)c(N)cc2c(=O)c2c(O)cc(O)cc21	23
CCn1c2cc(N3CC(C)NC(C)C3)c(N)cc2c(=O)c2c(O)cc(O)cc21 (stereo not drawn)	29

test system: LoVo; assay: Cytotoxic activity against solid tumor, LoVo, (human colon adenocarcinoma) Concentration of agent required to reduce cell viability by 90%; format: functional; conditions: not given; procedure, shortened: as §1

SMILES	IC90 [µM]
CCN(CC)CCn1c2cc(OC)c(N)cc2c(=O)c2c(O)cc(O)cc21	36
CCN(CC)CCn1c2cc(N3CCN(C)CC3)c(N)cc2c(=O)c2c(O)cc(O)cc21	21
CCN(CC)CCn1c2cc(NC)c(N)cc2c(=O)c2c(O)cc(O)cc21	44
CCn1c2cc(N3CC(C)NC(C)C3)c(N)cc2c(=O)c2c(O)cc(O)cc21 (stereo not drawn)	37

test system: CHO; assay: Cytotoxic activity against solid tumor, CHO (Chinese hamster ovaric carcinoma) Concentration of agent required to reduce cell viability by 90%; format: functional; conditions: Cricetulus griseus; procedure, shortened: as §1

SMILES	IC90 [µM]
CCN(CC)CCn1c2cc(OC)c(N)cc2c(=O)c2c(O)cc(O)cc21	20
CCN(CC)CCn1c2cc(N3CCN(C)CC3)c(N)cc2c(=O)c2c(O)cc(O)cc21	16
CCN(CC)CCn1c2cc(NC)c(N)cc2c(=O)c2c(O)cc(O)cc21	36
CCn1c2cc(N3CC(C)NC(C)C3)c(N)cc2c(=O)c2c(O)cc(O)cc21 (stereo not drawn)	38

test system: B16; assay: Cytotoxic activity against solid tumor, B16 (murine melanoma) Concentration of agent required to reduce cell viability by 90%; format: functional; conditions: Mus musculus; procedure, shortened: as §1

SMILES	IC90 [µM]
CCN(CC)CCn1c2cc(OC)c(N)cc2c(=O)c2c(O)cc(O)cc21	11
CCN(CC)CCn1c2cc(N3CCN(C)CC3)c(N)cc2c(=O)c2c(O)cc(O)cc21	23
CCN(CC)CCn1c2cc(NC)c(N)cc2c(=O)c2c(O)cc(O)cc21	24
CCn1c2cc(N3CC(C)NC(C)C3)c(N)cc2c(=O)c2c(O)cc(O)cc21 (stereo not drawn)	32

test system: CHO; assay: Cytotoxic activity against solid tumor, CHO (Chinese hamster ovaric carcinoma) Concentration of agent required to reduce cell viability by 50%; format: functional, cell-based; conditions: Cricetulus griseus; procedure, shortened: as §1

SMILES	IC50 [µM]
CCN(CC)CCn1c2cc(OC)c(N)cc2c(=O)c2c(O)cc(O)cc21	5.6
CCN(CC)CCn1c2cc(N3CCN(C)CC3)c(N)cc2c(=O)c2c(O)cc(O)cc21	7.1
CCN(CC)CCn1c2cc(NC)c(N)cc2c(=O)c2c(O)cc(O)cc21	8.2
CCn1c2cc(N3CC(C)NC(C)C3)c(N)cc2c(=O)c2c(O)cc(O)cc21 (stereo not drawn)	12

test system: B16; assay: Cytotoxic activity against solid tumor, B16 (murine melanoma) Concentration of agent required to reduce cell viability by 50%; format: functional, cell-based; conditions: Mus musculus; procedure, shortened: as §1

SMILES	IC50 [µM]
CCN(CC)CCn1c2cc(OC)c(N)cc2c(=O)c2c(O)cc(O)cc21	3.4
CCN(CC)CCn1c2cc(N3CCN(C)CC3)c(N)cc2c(=O)c2c(O)cc(O)cc21	16
CCN(CC)CCn1c2cc(NC)c(N)cc2c(=O)c2c(O)cc(O)cc21	3.8
CCn1c2cc(N3CC(C)NC(C)C3)c(N)cc2c(=O)c2c(O)cc(O)cc21 (stereo not drawn)	22

test system: P388; assay: Cytotoxic activity Murine Lymphocytic Leukemia P388 Concentration of agent required to reduce cell viability by 90%; format: functional; conditions: Mus musculus; procedure, shortened: as §1

SMILES	IC90 [µM]
CCn1c2cc(N3CCCC3)c(N)cc2c(=O)c2c(O)cc(O)cc21	> 100
CCn1c2cc(N3CCSCC3)c(N)cc2c(=O)c2c(O)cc(O)cc21	> 100
CN1CCN(c2cc3nc4cc(O)cc(O)c4c(O)c3cc2N)CC1	> 100
CCN(CC)CCn1c2cc(OC)c(N)cc2c(=O)c2c(O)cc(O)cc21	5.9
CCN(CC)CCn1c2cc(N3CCN(C)CC3)c(N)cc2c(=O)c2c(O)cc(O)cc21	13
CCn1c2cc(Cl)ccc2c(=O)c2c(O)cc(O)cc21	> 100
CN1CCN(c2cc3c(cc2N)c(=O)c2c(O)cc(O)cc2n3C)CC1	11
CCN(CC)CCn1c2cc(NC)c(N)cc2c(=O)c2c(O)cc(O)cc21	7
CCN(CC)CCn1c2cc(N3CCCC3)c(N)cc2c(=O)c2c(O)cc(O)cc21	21
CCn1c2cc(N3CC(C)NC(C)C3)c(N)cc2c(=O)c2c(O)cc(O)cc21 (stereo not drawn)	18
CCN(CC)CCn1c2cc(N3CCSCC3)c(N)cc2c(=O)c2c(O)cc(O)cc21	19
CCN(CC)CCn1c2cc(O)c(N)cc2c(=O)c2c(O)cc(O)cc21	56
CCN(CC)c1cc2c(cc1N)c(=O)c1c(O)cc(O)cc1n2CC	50

test system: HL-60; assay: Cytotoxic activity against Human promyelocytic Leukemia HL-60 Concentration of agent required to reduce cell viability by 50%; format: functional, cell-based; conditions: not given; procedure, shortened: as §1

SMILES	IC50 [µM]
CN1CCN(c2cc3nc4cc(O)cc(O)c4c(O)c3cc2N)CC1	> 100
CCN(CC)CCn1c2cc(OC)c(N)cc2c(=O)c2c(O)cc(O)cc21	8.2
CCN(CC)CCn1c2cc(N3CCN(C)CC3)c(N)cc2c(=O)c2c(O)cc(O)cc21	11
CCn1c2cc(Cl)ccc2c(=O)c2c(O)cc(O)cc21	> 100
CN1CCN(c2cc3c(cc2N)c(=O)c2c(O)cc(O)cc2n3C)CC1	24
CCN(CC)CCn1c2cc(NC)c(N)cc2c(=O)c2c(O)cc(O)cc21	9.7
CCN(CC)CCn1c2cc(N3CCCC3)c(N)cc2c(=O)c2c(O)cc(O)cc21	96
CCn1c2cc(N3CC(C)NC(C)C3)c(N)cc2c(=O)c2c(O)cc(O)cc21 (stereo not drawn)	21
CCN(CC)CCn1c2cc(O)c(N)cc2c(=O)c2c(O)cc(O)cc21	> 100
CCN(CC)c1cc2c(cc1N)c(=O)c1c(O)cc(O)cc1n2CC	24

test system: Lewis lung carcinoma cell line; assay: Cytotoxic activity against solid tumor LLC(Lewis lung carcinoma), concentration of agent required to reduce cell viability by 90%; format: functional; conditions: Mus musculus; procedure, shortened: as §1

SMILES	IC90 [µM]
CCN(CC)CCn1c2cc(OC)c(N)cc2c(=O)c2c(O)cc(O)cc21	32
CCN(CC)CCn1c2cc(N3CCN(C)CC3)c(N)cc2c(=O)c2c(O)cc(O)cc21	35
CCN(CC)CCn1c2cc(NC)c(N)cc2c(=O)c2c(O)cc(O)cc21	64
CCn1c2cc(N3CC(C)NC(C)C3)c(N)cc2c(=O)c2c(O)cc(O)cc21 (stereo not drawn)	43

test system: LoVo; assay: Cytotoxic activity against solid tumor, LoVo, (human colon adenocarcinoma) Concentration of agent required to reduce cell viability by 50%; format: functional, cell-based; conditions: not given; procedure, shortened: as §1

SMILES	IC50 [µM]
CCN(CC)CCn1c2cc(OC)c(N)cc2c(=O)c2c(O)cc(O)cc21	11
CCN(CC)CCn1c2cc(N3CCN(C)CC3)c(N)cc2c(=O)c2c(O)cc(O)cc21	17
CCN(CC)CCn1c2cc(NC)c(N)cc2c(=O)c2c(O)cc(O)cc21	26
CCn1c2cc(N3CC(C)NC(C)C3)c(N)cc2c(=O)c2c(O)cc(O)cc21 (stereo not drawn)	21
